Activity calls are given as the source filed them. The rule behind the calls is not given here.
These molecules were tested on Escherichia coli (assay: Antibacterial activity against Escherichia coli ATCC 25922 at 10 ug/ml after 24 hrs). Details: not given.
Format: functional, organism-based
Outline: (§1)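 Organisms grown overnight at 37 °C in buffered glucose broth. A loopful (5 mm diameter) was added to buffered glucose broth containing the test compound and incubated at 37 °C for 24 h. Growth was scored against the untreated control as total inhibition, poor, medium or confluent growth.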

Structure (SMILES)	inhibition
COc1ccccc1C1C(Cl)C(=O)N1c1nnc(Cn2c(C)nc3ccccc32)s1 (stereo not given)	inactive
Cc1nc2ccccc2n1Cc1nnc(/N=C/c2cccc(O)c2)s1	inactive
Cc1cccc(C2C(Cl)C(=O)N2c2nnc(Cn3c(C)nc4ccccc43)s2)c1 (stereo not given)	inactive
COc1ccccc1/C=N/c1nnc(Cn2c(C)nc3ccccc32)s1	inactive
Cc1cccc(/C=N/c2nnc(Cn3c(C)nc4ccccc43)s2)c1	inactive
Cc1nc2ccccc2n1Cc1nnc(N2C(=O)C(Cl)C2c2ccc(Cl)cc2)s1 (stereo not given)	inactive

What follows are molecules tested on Escherichia coli (assay: Antibacterial activity against Escherichia coli ATCC 25922 at 500 ug/ml after 24 hrs). Details: not given.
Format: functional, organism-based
Outline: as §1

Structure (SMILES)	inhibition
COc1ccccc1C1C(Cl)C(=O)N1c1nnc(Cn2c(C)nc3ccccc32)s1 (stereo not given)	inactive
Cc1nc2ccccc2n1Cc1nnc(/N=C/c2cccc(O)c2)s1	inactive
Cc1cccc(C2C(Cl)C(=O)N2c2nnc(Cn3c(C)nc4ccccc43)s2)c1 (stereo not given)	inactive
COc1ccccc1/C=N/c1nnc(Cn2c(C)nc3ccccc32)s1	inactive
Cc1cccc(/C=N/c2nnc(Cn3c(C)nc4ccccc43)s2)c1	inactive
Cc1nc2ccccc2n1Cc1nnc(N2C(=O)C(Cl)C2c2ccc(Cl)cc2)s1 (stereo not given)	inactive

These molecules were tested on Aspergillus niger (assay: Antifungal activity against Aspergillus niger AIIMS isolate at 30 ug/ml by cup-plate agar diffusion method). Details: not given.
Format: functional
Outline: (§2)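 Cup-plate agar diffusion assay against the fungal strains, with amphotericin B as the reference standard.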

Structure (SMILES)	diameter of the inhibition zone (DIZ)
Cc1cccc(C2C(Cl)C(=O)N2c2nnc(Cn3c(C)nc4ccccc43)s2)c1 (stereo not given)	inactive
Cc1cccc(/C=N/c2nnc(Cn3c(C)nc4ccccc43)s2)c1	inactive
Cc1nc2ccccc2n1Cc1nnc(N2C(=O)C(Cl)C2c2ccc(Cl)cc2)s1 (stereo not given)	inactive

Same assay, conditions: read-out: DIZ

Structure (SMILES)	zone of inhibition at 30 µg/mL [mm]
COc1ccccc1C1C(Cl)C(=O)N1c1nnc(Cn2c(C)nc3ccccc32)s1 (stereo not given)	< 10
Cc1nc2ccccc2n1Cc1nnc(/N=C/c2cccc(O)c2)s1	10
COc1ccccc1/C=N/c1nnc(Cn2c(C)nc3ccccc32)s1	16

These molecules were tested on Bacillus subtilis (assay: Antibacterial activity against Bacillus subtilis MTCC 121 at 1 ug/ml after 24 hrs). Details: not given.
Format: functional, organism-based
Outline: as §1

Structure (SMILES)	inhibition
COc1ccccc1C1C(Cl)C(=O)N1c1nnc(Cn2c(C)nc3ccccc32)s1 (stereo not given)	inactive
Cc1nc2ccccc2n1Cc1nnc(/N=C/c2cccc(O)c2)s1	inactive
Cc1cccc(C2C(Cl)C(=O)N2c2nnc(Cn3c(C)nc4ccccc43)s2)c1 (stereo not given)	inactive
COc1ccccc1/C=N/c1nnc(Cn2c(C)nc3ccccc32)s1	inactive
Cc1cccc(/C=N/c2nnc(Cn3c(C)nc4ccccc43)s2)c1	inactive
Cc1nc2ccccc2n1Cc1nnc(N2C(=O)C(Cl)C2c2ccc(Cl)cc2)s1 (stereo not given)	inactive

Each molecule was assayed on Candida albicans (assay: Antifungal activity against Candida albicans MTCC 1637 at 30 ug/ml by cup-plate agar diffusion method). Details: not given.
Format: functional
Outline: as §2

Structure (SMILES)	diameter of the inhibition zone (DIZ)
Cc1cccc(C2C(Cl)C(=O)N2c2nnc(Cn3c(C)nc4ccccc43)s2)c1 (stereo not given)	inactive
Cc1cccc(/C=N/c2nnc(Cn3c(C)nc4ccccc43)s2)c1	inactive
Cc1nc2ccccc2n1Cc1nnc(N2C(=O)C(Cl)C2c2ccc(Cl)cc2)s1 (stereo not given)	inactive

Same assay, conditions: read-out: DIZ

Structure (SMILES)	zone of inhibition at 30 µg/mL [mm]
COc1ccccc1C1C(Cl)C(=O)N1c1nnc(Cn2c(C)nc3ccccc32)s1 (stereo not given)	< 10
Cc1nc2ccccc2n1Cc1nnc(/N=C/c2cccc(O)c2)s1	22
COc1ccccc1/C=N/c1nnc(Cn2c(C)nc3ccccc32)s1	10

Each molecule was assayed on Aspergillus flavus (assay: Antifungal activity against Aspergillus flavus AIIMS isolate at 30 ug/ml by cup-plate agar diffusion method). Details: not given.
Format: functional
Outline: as §2

Structure (SMILES)	diameter of the inhibition zone (DIZ)
Cc1cccc(C2C(Cl)C(=O)N2c2nnc(Cn3c(C)nc4ccccc43)s2)c1 (stereo not given)	inactive
Cc1cccc(/C=N/c2nnc(Cn3c(C)nc4ccccc43)s2)c1	inactive
Cc1nc2ccccc2n1Cc1nnc(N2C(=O)C(Cl)C2c2ccc(Cl)cc2)s1 (stereo not given)	inactive

Same assay, conditions: read-out: DIZ

Structure (SMILES)	zone of inhibition at 30 µg/mL [mm]
COc1ccccc1C1C(Cl)C(=O)N1c1nnc(Cn2c(C)nc3ccccc32)s1 (stereo not given)	< 10
Cc1nc2ccccc2n1Cc1nnc(/N=C/c2cccc(O)c2)s1	10
COc1ccccc1/C=N/c1nnc(Cn2c(C)nc3ccccc32)s1	16

The molecules below were run on Escherichia coli (assay: Antibacterial activity against Escherichia coli ATCC 25922 at 100 ug/ml after 24 hrs). Details: not given.
Format: functional, organism-based
Outline: as §1

Structure (SMILES)	inhibition
COc1ccccc1C1C(Cl)C(=O)N1c1nnc(Cn2c(C)nc3ccccc32)s1 (stereo not given)	inactive
Cc1nc2ccccc2n1Cc1nnc(/N=C/c2cccc(O)c2)s1	inactive
Cc1cccc(C2C(Cl)C(=O)N2c2nnc(Cn3c(C)nc4ccccc43)s2)c1 (stereo not given)	inactive
COc1ccccc1/C=N/c1nnc(Cn2c(C)nc3ccccc32)s1	inactive
Cc1cccc(/C=N/c2nnc(Cn3c(C)nc4ccccc43)s2)c1	inactive
Cc1nc2ccccc2n1Cc1nnc(N2C(=O)C(Cl)C2c2ccc(Cl)cc2)s1 (stereo not given)	inactive

These molecules were tested on Escherichia coli (assay: Antibacterial activity against Escherichia coli ATCC 25922 at 1 ug/ml after 24 hrs). Details: not given.
Format: functional, organism-based
Outline: as §1

Structure (SMILES)	inhibition
COc1ccccc1C1C(Cl)C(=O)N1c1nnc(Cn2c(C)nc3ccccc32)s1 (stereo not given)	inactive
Cc1nc2ccccc2n1Cc1nnc(/N=C/c2cccc(O)c2)s1	inactive
Cc1cccc(C2C(Cl)C(=O)N2c2nnc(Cn3c(C)nc4ccccc43)s2)c1 (stereo not given)	inactive
COc1ccccc1/C=N/c1nnc(Cn2c(C)nc3ccccc32)s1	inactive
Cc1cccc(/C=N/c2nnc(Cn3c(C)nc4ccccc43)s2)c1	inactive
Cc1nc2ccccc2n1Cc1nnc(N2C(=O)C(Cl)C2c2ccc(Cl)cc2)s1 (stereo not given)	inactive

What follows are molecules tested on Bacillus subtilis (assay: Antibacterial activity against Bacillus subtilis MTCC 121 at 200 ug/ml after 24 hrs). Details: not given.
Format: functional, organism-based
Outline: as §1

Structure (SMILES)	inhibition	Activity
COc1ccccc1C1C(Cl)C(=O)N1c1nnc(Cn2c(C)nc3ccccc32)s1 (stereo not given)	inactive	
Cc1nc2ccccc2n1Cc1nnc(/N=C/c2cccc(O)c2)s1	inactive	
Cc1cccc(C2C(Cl)C(=O)N2c2nnc(Cn3c(C)nc4ccccc43)s2)c1 (stereo not given)	inactive	
COc1ccccc1/C=N/c1nnc(Cn2c(C)nc3ccccc32)s1	inactive	
Cc1cccc(/C=N/c2nnc(Cn3c(C)nc4ccccc43)s2)c1		inactive
Cc1nc2ccccc2n1Cc1nnc(N2C(=O)C(Cl)C2c2ccc(Cl)cc2)s1 (stereo not given)	inactive	

These molecules were tested on Escherichia coli (assay: Antibacterial activity against Escherichia coli ATCC 25922 at 200 ug/ml after 24 hrs). Details: not given.
Format: functional, organism-based
Outline: as §1

Structure (SMILES)	inhibition
COc1ccccc1C1C(Cl)C(=O)N1c1nnc(Cn2c(C)nc3ccccc32)s1 (stereo not given)	inactive
Cc1nc2ccccc2n1Cc1nnc(/N=C/c2cccc(O)c2)s1	inactive
Cc1cccc(C2C(Cl)C(=O)N2c2nnc(Cn3c(C)nc4ccccc43)s2)c1 (stereo not given)	inactive
COc1ccccc1/C=N/c1nnc(Cn2c(C)nc3ccccc32)s1	inactive
Cc1cccc(/C=N/c2nnc(Cn3c(C)nc4ccccc43)s2)c1	inactive
Cc1nc2ccccc2n1Cc1nnc(N2C(=O)C(Cl)C2c2ccc(Cl)cc2)s1 (stereo not given)	inactive

The molecules below were run on Bacillus subtilis (assay: Antibacterial activity against Bacillus subtilis MTCC 121 at 10 ug/ml after 24 hrs). Details: not given.
Format: functional, organism-based
Outline: as §1

Structure (SMILES)	inhibition
COc1ccccc1C1C(Cl)C(=O)N1c1nnc(Cn2c(C)nc3ccccc32)s1 (stereo not given)	inactive
Cc1nc2ccccc2n1Cc1nnc(/N=C/c2cccc(O)c2)s1	inactive
Cc1cccc(C2C(Cl)C(=O)N2c2nnc(Cn3c(C)nc4ccccc43)s2)c1 (stereo not given)	inactive
COc1ccccc1/C=N/c1nnc(Cn2c(C)nc3ccccc32)s1	inactive
Cc1cccc(/C=N/c2nnc(Cn3c(C)nc4ccccc43)s2)c1	inactive
Cc1nc2ccccc2n1Cc1nnc(N2C(=O)C(Cl)C2c2ccc(Cl)cc2)s1 (stereo not given)	inactive

These molecules were tested on Escherichia coli (assay: Antibacterial activity against Escherichia coli ATCC 25922 after 24 hrs). Details: not given.
Format: functional

Structure (SMILES)	MIC
COc1ccccc1C1C(Cl)C(=O)N1c1nnc(Cn2c(C)nc3ccccc32)s1 (stereo not given)	inactive
Cc1nc2ccccc2n1Cc1nnc(/N=C/c2cccc(O)c2)s1	inactive
Cc1cccc(C2C(Cl)C(=O)N2c2nnc(Cn3c(C)nc4ccccc43)s2)c1 (stereo not given)	inactive
COc1ccccc1/C=N/c1nnc(Cn2c(C)nc3ccccc32)s1	inactive
Cc1cccc(/C=N/c2nnc(Cn3c(C)nc4ccccc43)s2)c1	inactive
Cc1nc2ccccc2n1Cc1nnc(N2C(=O)C(Cl)C2c2ccc(Cl)cc2)s1 (stereo not given)	inactive

What follows are molecules tested on Bacillus subtilis (assay: Antibacterial activity against Bacillus subtilis MTCC 121 at 100 ug/ml after 24 hrs). Details: not given.
Format: functional, organism-based
Outline: as §1

Structure (SMILES)	inhibition
COc1ccccc1C1C(Cl)C(=O)N1c1nnc(Cn2c(C)nc3ccccc32)s1 (stereo not given)	inactive
Cc1nc2ccccc2n1Cc1nnc(/N=C/c2cccc(O)c2)s1	inactive
Cc1cccc(C2C(Cl)C(=O)N2c2nnc(Cn3c(C)nc4ccccc43)s2)c1 (stereo not given)	inactive
COc1ccccc1/C=N/c1nnc(Cn2c(C)nc3ccccc32)s1	inactive
Cc1cccc(/C=N/c2nnc(Cn3c(C)nc4ccccc43)s2)c1	inactive
Cc1nc2ccccc2n1Cc1nnc(N2C(=O)C(Cl)C2c2ccc(Cl)cc2)s1 (stereo not given)	inactive

Each molecule was assayed on Bacillus subtilis (assay: Antibacterial activity against Bacillus subtilis MTCC 121 at 500 ug/ml after 24 hrs). Details: not given.
Format: functional, organism-based
Outline: as §1

Structure (SMILES)	Activity
COc1ccccc1C1C(Cl)C(=O)N1c1nnc(Cn2c(C)nc3ccccc32)s1 (stereo not given)	inactive
Cc1nc2ccccc2n1Cc1nnc(/N=C/c2cccc(O)c2)s1	inactive
Cc1cccc(C2C(Cl)C(=O)N2c2nnc(Cn3c(C)nc4ccccc43)s2)c1 (stereo not given)	inactive
COc1ccccc1/C=N/c1nnc(Cn2c(C)nc3ccccc32)s1	inactive
Cc1cccc(/C=N/c2nnc(Cn3c(C)nc4ccccc43)s2)c1	inactive
Cc1nc2ccccc2n1Cc1nnc(N2C(=O)C(Cl)C2c2ccc(Cl)cc2)s1 (stereo not given)	inactive

Each molecule was assayed on Bacillus subtilis (assay: Antibacterial activity against Bacillus subtilis MTCC 121 after 24 hrs). Details: not given.
Format: functional

Structure (SMILES)	MIC	Activity
COc1ccccc1C1C(Cl)C(=O)N1c1nnc(Cn2c(C)nc3ccccc32)s1 (stereo not given)	inactive	
Cc1nc2ccccc2n1Cc1nnc(/N=C/c2cccc(O)c2)s1	inactive	
Cc1cccc(C2C(Cl)C(=O)N2c2nnc(Cn3c(C)nc4ccccc43)s2)c1 (stereo not given)	inactive	
COc1ccccc1/C=N/c1nnc(Cn2c(C)nc3ccccc32)s1	inactive	
Cc1cccc(/C=N/c2nnc(Cn3c(C)nc4ccccc43)s2)c1		inactive
Cc1nc2ccccc2n1Cc1nnc(N2C(=O)C(Cl)C2c2ccc(Cl)cc2)s1 (stereo not given)	inactive	

Reference: ChEMBL document CHEMBL1158335, “Synthesis and evaluation of some new benzimidazole derivatives as potential antimicrobial agents” (2009)
